# Experimental data: ChEMBL document CHEMBL2429834, “Potent histone deacetylase inhibitors derived from 4-(aminomethyl)-N-hydroxybenzamide with high selectivity for the HDAC6 isoform” (J Med Chem, 2013)
# Assays:
# [1] = biological target: Matrix metalloproteinase-9 (Homo sapiens) (UniProt P14780); test: Inhibition of MMP9 (unknown origin)
# [2] = Permeability in human Caco2 cells at pH 7.4; type: ADME, cell-based; conditions: Caco-2, pH 7.4, read-out: permeability
# Histone deacetylase 11 = biological target: T1, Histone deacetylase 11 (Homo sapiens, UniProt Q96DB2); test: Inhibition of full length N-terminal GST-tagged recombinant human HDAC11 expressed in baculovirus using Arg-His-Lys-Lys (Ac) as substrate after 1 hr by fluorescence plate reader analysis
# T1 sequence (Q96DB2 whole entry): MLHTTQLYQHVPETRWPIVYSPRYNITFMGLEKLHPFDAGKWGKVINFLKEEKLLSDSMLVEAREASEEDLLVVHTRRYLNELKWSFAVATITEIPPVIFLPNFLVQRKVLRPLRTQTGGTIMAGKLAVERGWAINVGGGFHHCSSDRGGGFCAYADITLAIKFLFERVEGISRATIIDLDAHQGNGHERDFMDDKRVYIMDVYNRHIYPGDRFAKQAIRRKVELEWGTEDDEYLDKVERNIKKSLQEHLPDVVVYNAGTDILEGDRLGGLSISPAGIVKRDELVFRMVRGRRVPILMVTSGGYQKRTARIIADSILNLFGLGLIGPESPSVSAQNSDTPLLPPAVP
# [3] = Efflux ratio of permeability in human Caco2 cells at pH 7.4; type: ADME, cell-based; conditions: Caco-2, pH 7.4
# [4] = biological target: 72 kDa type IV collagenase (Homo sapiens) (UniProt P08253); test: Inhibition of MMP2 (unknown origin)
# 72 kDa type IV collagenase (Homo sapiens), sequence (P08253 110-660 limits assumed): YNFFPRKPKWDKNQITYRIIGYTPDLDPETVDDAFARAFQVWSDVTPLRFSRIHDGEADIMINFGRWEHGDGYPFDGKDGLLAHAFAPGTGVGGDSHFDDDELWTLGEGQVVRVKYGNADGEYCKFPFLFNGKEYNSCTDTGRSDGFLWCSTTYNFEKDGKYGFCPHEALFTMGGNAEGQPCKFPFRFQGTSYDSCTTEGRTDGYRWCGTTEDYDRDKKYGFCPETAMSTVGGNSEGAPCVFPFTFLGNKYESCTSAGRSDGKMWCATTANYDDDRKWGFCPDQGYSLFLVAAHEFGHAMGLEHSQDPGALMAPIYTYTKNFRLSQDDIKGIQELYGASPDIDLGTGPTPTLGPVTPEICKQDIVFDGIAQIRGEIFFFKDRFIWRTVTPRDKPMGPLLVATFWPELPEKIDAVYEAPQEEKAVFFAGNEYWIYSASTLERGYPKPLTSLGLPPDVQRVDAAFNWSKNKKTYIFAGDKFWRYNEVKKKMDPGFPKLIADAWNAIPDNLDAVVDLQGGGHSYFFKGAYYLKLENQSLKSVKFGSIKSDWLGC
# [5] = biological target: T2, Matrix metalloproteinase-17 (Homo sapiens) (UniProt Q9ULZ9); test: Inhibition of MMP4 (unknown origin)
# T2 sequence (whole entry): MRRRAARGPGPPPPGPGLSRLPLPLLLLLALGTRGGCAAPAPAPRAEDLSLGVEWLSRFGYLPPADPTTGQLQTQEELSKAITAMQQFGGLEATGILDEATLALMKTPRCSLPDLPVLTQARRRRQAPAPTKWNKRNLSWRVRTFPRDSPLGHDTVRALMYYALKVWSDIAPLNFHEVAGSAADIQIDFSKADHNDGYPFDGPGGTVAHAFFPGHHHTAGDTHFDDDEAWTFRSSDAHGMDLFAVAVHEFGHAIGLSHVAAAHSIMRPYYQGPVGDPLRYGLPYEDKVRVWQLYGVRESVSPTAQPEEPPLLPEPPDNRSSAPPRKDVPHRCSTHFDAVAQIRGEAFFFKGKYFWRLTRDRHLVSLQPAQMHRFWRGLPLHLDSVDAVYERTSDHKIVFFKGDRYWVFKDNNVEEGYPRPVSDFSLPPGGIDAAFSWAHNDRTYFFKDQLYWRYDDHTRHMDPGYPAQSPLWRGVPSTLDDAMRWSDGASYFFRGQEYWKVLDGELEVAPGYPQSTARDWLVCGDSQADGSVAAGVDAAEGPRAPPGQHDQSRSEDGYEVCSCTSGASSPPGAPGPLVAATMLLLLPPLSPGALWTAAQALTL
# [6] = Aqueous thermodynamic solubility of the compound in potassium phosphate monobasic buffer at pH 7.5 after 24 hrs by LC-MS analysis; type: physicochemical; conditions: read-out: Therm_solubility
# [7] = biological target: T3, Protein deacetylase HDAC6 (Homo sapiens) (UniProt Q9UBN7); test: Inhibition of HDAC6 in human HeLa cells assessed as inhibition of acetyl histone hydrolysis at 10 uM after 24 hrs by immunofluorescence assay relative to control; type: cell-based
# T3 sequence (whole entry): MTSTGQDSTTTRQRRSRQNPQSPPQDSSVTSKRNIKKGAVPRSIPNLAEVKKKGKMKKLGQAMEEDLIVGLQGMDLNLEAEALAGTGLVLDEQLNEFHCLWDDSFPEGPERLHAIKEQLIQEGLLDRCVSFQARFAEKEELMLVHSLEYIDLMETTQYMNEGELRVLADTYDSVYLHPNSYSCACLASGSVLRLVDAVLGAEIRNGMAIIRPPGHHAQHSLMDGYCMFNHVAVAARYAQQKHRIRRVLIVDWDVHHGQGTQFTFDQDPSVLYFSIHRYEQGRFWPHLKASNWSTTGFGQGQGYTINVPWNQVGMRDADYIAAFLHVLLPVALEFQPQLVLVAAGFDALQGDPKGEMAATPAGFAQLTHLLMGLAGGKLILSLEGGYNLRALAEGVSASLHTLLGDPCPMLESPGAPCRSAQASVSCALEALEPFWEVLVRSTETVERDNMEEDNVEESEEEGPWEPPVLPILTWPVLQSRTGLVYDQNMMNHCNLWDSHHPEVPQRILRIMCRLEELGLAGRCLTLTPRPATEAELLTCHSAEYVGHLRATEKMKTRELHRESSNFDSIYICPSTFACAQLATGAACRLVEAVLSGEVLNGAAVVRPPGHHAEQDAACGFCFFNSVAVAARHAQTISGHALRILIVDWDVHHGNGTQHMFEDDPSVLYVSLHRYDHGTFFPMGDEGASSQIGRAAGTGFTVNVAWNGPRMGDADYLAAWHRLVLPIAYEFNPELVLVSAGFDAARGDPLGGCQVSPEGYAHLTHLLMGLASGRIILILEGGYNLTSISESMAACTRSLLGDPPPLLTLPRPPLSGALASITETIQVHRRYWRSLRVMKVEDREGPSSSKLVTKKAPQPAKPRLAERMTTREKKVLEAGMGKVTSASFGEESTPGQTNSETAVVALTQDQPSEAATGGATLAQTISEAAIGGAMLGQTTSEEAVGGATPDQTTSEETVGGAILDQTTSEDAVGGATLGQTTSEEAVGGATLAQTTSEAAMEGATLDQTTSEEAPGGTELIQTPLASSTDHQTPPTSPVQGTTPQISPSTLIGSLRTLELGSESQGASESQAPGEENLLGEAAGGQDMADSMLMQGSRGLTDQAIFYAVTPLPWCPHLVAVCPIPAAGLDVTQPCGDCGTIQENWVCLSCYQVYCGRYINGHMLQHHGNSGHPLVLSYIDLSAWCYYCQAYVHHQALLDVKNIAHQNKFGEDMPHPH
# In short: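 HeLa cells (8000/well, MEM with 10% FBS) given compound 24 h (histone) or 6 h (tubulin). Fixed in 4% paraformaldehyde, permeabilized with 0.5% Triton X-100, stained with anti-acetyl-lysine or anti-acetyl-tubulin and Alexa 488 secondary plus Hoechst. Imaged at nine sites per well, 20×; percent inhibition relative to 0.2% DMSO controls.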
# Matrix metalloproteinase-9 (Homo sapiens), sequence (P14780 whole entry): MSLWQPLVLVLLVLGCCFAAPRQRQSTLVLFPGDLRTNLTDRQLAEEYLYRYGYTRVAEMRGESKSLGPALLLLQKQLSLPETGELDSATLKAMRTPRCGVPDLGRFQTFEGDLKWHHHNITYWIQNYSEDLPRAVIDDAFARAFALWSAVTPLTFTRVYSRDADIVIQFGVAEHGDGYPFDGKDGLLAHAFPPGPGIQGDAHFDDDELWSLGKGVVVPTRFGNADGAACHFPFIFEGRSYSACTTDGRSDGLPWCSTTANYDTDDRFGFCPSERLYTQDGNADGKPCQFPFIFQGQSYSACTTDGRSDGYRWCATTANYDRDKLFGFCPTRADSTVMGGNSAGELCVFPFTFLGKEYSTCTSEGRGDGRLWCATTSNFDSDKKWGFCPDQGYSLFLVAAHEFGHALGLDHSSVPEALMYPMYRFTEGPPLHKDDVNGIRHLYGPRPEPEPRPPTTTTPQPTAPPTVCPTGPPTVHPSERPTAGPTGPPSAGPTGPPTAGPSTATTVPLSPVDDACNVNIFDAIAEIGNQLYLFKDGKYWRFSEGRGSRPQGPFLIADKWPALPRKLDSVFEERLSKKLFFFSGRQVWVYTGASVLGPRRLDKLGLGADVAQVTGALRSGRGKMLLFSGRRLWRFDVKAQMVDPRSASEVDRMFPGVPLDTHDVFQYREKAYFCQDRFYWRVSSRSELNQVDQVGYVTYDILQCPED
smiles,measurement,setting,value
Cn1cccc1C(=O)N1CCc2cc(C(=O)NO)ccc2C1,INH,[1],> 100 µM
same,Papp,[2],22 ×10⁻⁶ cm/s
same,IC50,Histone deacetylase 11,> 50 µM
same,efflux ratio,[3],1.5
same,INH,[4],> 100 µM
same,INH,[5],> 100 µM
same,solubility thermodynamic at 24 h,[6],2000 µM
CC(C)(C)C(=O)N1Cc2ccc(C(=O)NO)cc2C1,IC50,Histone deacetylase 11,> 50 µM
CC(C)(C)C(=O)N1CCc2cc(C(=O)NO)ccc2C1,IC50,Histone deacetylase 11,> 50 µM
Cn1cccc1C(=O)NCc1ccc(C(=O)NO)cc1,inhibition,[7],26%
Cn1cccc1C(=O)N1Cc2ccc(C(=O)NO)cc2C1,IC50,Histone deacetylase 11,> 50 µM
Cn1cccc1C(=O)N1CCCc2cc(C(=O)NO)ccc2C1,IC50,Histone deacetylase 11,> 50 µM
